# Test results from ChEMBL document CHEMBL4373712, “Bioactivatable Pseudotripeptidization of Cyclic Dipeptides To Increase the Affinity toward Oligopeptide Transporter 1 for Enhanced Oral Absorption: An Application to Cyclo(l-Hyp-l-Ser) (JBP485)” (J Med Chem, 2019).
# The source made the active and inactive calls. No cut-off for these calls is given here.
# Assays:
# [1] = AUC (0 to t) in Beagle dog assessed as JBP485 level at 12 mg/kg equiv of JBP485 administered orally by UPLC-MS/MS analysis; type: ADME, organism-based, Canis lupus familiaris; conditions: in vivo, po
# How it was run: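 Male beagle dogs, 2 years old, 8-10 kg, n=6. Single oral dose of 12 mg/kg (prodrug dosed as JBP485 equivalent) given in aqueous solution. Jugular venipuncture blood taken at 0.167-8 h into sodium heparin tubes. Plasma JBP485 measured by UPLC-MS/MS; AUC0-t and Cmax from the concentration-time profiles.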
# [2] = Cmax in Sprague-Dawley rat assessed as JBP485 level at 12 mg/kg equiv of JBP485 administered orally by UPLC-MS/MS analysis; type: ADME, organism-based; parameters: dose 12 mg/kg, route oral; conditions: in vivo, po
# How it was run: (§1)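 Male SD rats, 200-250 g, fasted 12 h with water, n=6. Oral dose of 12 mg/kg as JBP485 equivalent; dose-effect arms at 12 and 100 mg/kg. JBP485 given iv at 6 mg/kg as the reference. Jugular blood taken at 0.083-10 h. Plasma JBP485 by UPLC-MS/MS. Absolute F = (AUCpo×Div)/(AUCiv×Dpo)×100%, using AUC0-t.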
# [3] = Ratio of half-life in pH 7.2 phosphate buffer to half-life in Sprague-Dawley rat liver homogenates; type: ADME, tissue-based; conditions: tissue homogenate
# [4] = Tmax in Beagle dog assessed as JBP485 level at 12 mg/kg equiv of JBP485 administered orally by UPLC-MS/MS analysis; type: ADME, organism-based, Canis lupus familiaris; conditions: in vivo, po
# How it was run: (§2)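 Male beagle dogs, 2 years old, 8–10 kg, dosed orally at 12 mg/kg (prodrug calculated as JBP485) in aqueous solution. Jugular blood taken 0.167–8 h into heparin, centrifuged, plasma JBP485 by UPLC-MS/MS; n=6.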
# [5] = Terminal half life in Beagle dog assessed as JBP485 level at 12 mg/kg equiv of JBP485 administered orally by UPLC-MS/MS analysis; type: ADME, organism-based, Canis lupus familiaris; conditions: in vivo, po; how it was run: as §2
# [6] = Tmax in Sprague-Dawley rat assessed as JBP485 level at 12 mg/kg equiv of JBP485 administered orally by UPLC-MS/MS analysis; type: ADME, organism-based; conditions: in vivo, po
# How it was run: (§3)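 Fasted male SD rats (200–250 g), oral 12 mg/kg (prodrugs calculated as JBP485). Jugular blood 0.083–10 h, centrifuged, plasma JBP485 by UPLC-MS/MS; n=6.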
# Rattus norvegicus [7] = test: (§4) Anti-hepatitis activity in ANIT-induced Sprague-Dawley rat model of liver injury assessed as reduction in hepatocellular edema at 6.25 to 12.5 mg/kg, ip administered 30 mins prior to ANIT challenge and subsequent dosing at 8, 22, 32, and 46 hrs post ANIT challenge and measured 48 hrs post ANIT challenge by H and E staining-based assay; type: functional, organism-based
# How it was run: (§5)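 ANIT 50 mg/kg ip liver-injury model in male SD rats, 6 per group. Oral or ip treatment at 30 min before and 8, 22, 32 and 46 h after ANIT. Liver excised at 48 h, fixed in 4% formalin, stained with H&E, and examined microscopically for hepatocellular edema and necrosis.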
# [8] = Tmax in Sprague-Dawley rat assessed as JBP485 level at 100 mg/kg, po by LC-MS/MS analysis; type: ADME, organism-based; conditions: in vivo
# How it was run: (§6)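 Male SD rats (200–250 g) fasted 12 h, given JBP485 or prodrug (calculated as JBP485) orally at 12 or 100 mg/kg. Jugular blood sampled 0.083–10 h, plasma JBP485 by UPLC-MS/MS; n=6.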
# Rattus norvegicus [9] = test: as §4, with “serum alanine aminotransferase level” for “hepatocellular edema”, “challenge” for “challenge by H and E staining-based assay”; type: functional, organism-based
# How it was run: (§7)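 ANIT (50 mg/kg ip, olive oil) cholestatic liver injury in male SD rats, 6 per group. Oral or ip dosing (UDCA 100 mg/kg po in CMC-Na) at 30 min before and 8, 22, 32 and 46 h after ANIT. Serum collected at 48 h from the abdominal aorta; ALT and AST activities measured with kits.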
# Rattus norvegicus [10] = test: as §4, with “serum aspartate aminotransferase level” for “hepatocellular edema”, “25” for “12.5”, “po” for “ip”, “challenge” for “challenge by H and E staining-based assay”; type: functional, organism-based; how it was run: as §7
# Rattus norvegicus [11] = test: as §4, with “liver necrosis” for “hepatocellular edema”, “25” for “12.5”, “po” for “ip”; type: functional, organism-based; how it was run: as §5
# [12] = target: T1, Solute carrier family 15 member 1 (Homo sapiens, UniProt P46059); test: Substrate activity at PEPT1 in human Caco2 cells assessed as inhibition of Gly-Sar uptake by LC-MS/MS analysis; type: cell-based
# T1 sequence (P46059 whole entry): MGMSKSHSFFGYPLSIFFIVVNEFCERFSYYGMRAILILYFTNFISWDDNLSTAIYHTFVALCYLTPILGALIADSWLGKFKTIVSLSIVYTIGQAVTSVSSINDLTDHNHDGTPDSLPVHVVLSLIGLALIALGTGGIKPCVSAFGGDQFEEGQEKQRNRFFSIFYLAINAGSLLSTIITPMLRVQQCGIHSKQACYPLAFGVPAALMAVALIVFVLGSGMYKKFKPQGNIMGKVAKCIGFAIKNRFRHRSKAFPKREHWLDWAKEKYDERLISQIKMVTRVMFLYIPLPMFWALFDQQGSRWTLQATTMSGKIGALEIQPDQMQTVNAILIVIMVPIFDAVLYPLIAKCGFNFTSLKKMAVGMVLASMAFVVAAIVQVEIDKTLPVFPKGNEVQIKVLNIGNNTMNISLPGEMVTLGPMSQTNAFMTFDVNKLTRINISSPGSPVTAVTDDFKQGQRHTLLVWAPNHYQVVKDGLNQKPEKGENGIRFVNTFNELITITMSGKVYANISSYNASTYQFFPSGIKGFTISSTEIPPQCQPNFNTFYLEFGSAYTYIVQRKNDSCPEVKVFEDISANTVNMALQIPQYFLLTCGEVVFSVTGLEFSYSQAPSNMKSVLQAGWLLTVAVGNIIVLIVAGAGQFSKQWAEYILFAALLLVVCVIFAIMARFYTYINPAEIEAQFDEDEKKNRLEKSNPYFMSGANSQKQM
# How it was run: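 Caco-2 cells with 0.5 mM Gly-Sar probe substrate and competitor at 0.5–50 mM. IC50 by nonlinear fitting; n=3.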
# [13] = AUC (0 to t) in Sprague-Dawley rat at 6 mg/kg, iv by UPLC-MS/MS analysis; type: ADME, organism-based; conditions: in vivo; how it was run: as §1
# [14] = AUC (0 to t) in Sprague-Dawley rat assessed as JBP485 level at 12 mg/kg, po by LC-MS/MS analysis; type: ADME, organism-based; conditions: in vivo; how it was run: as §1
# [15] = Terminal half life in Sprague-Dawley rat assessed as JBP485 level at 12 mg/kg, po by LC-MS/MS analysis; type: ADME, organism-based; conditions: in vivo; how it was run: as §6
# [16] = Tmax in Beagle dog at 12 mg/kg, po by UPLC-MS/MS analysis; type: ADME, organism-based, Canis lupus familiaris; conditions: in vivo; how it was run: as §2
# [17] = Tmax in Sprague-Dawley rat at 12 mg/kg, po by UPLC-MS/MS analysis; type: ADME, organism-based; conditions: in vivo; how it was run: as §3
# [18] = Terminal half life in Sprague-Dawley rat assessed as JBP485 level at 100 mg/kg, po by LC-MS/MS analysis; type: ADME, organism-based; conditions: in vivo; how it was run: as §6
SMILES,AUCt [1],Cmax [2],Ratio [3],Tmax [4],beta t1/2 [5],Tmax [6],Activity (Rattus norvegicus [7]),Tmax [8],Activity (Rattus norvegicus [9]),Activity (Rattus norvegicus [10]),Activity (Rattus norvegicus [11]),Ki [12],AUCt [13],AUCt [14],beta t1/2 [15],Tmax [16],Tmax [17],beta t1/2 [18]
CC(C)[C@H](N)C(=O)OC[C@@H]1NC(=O)[C@@H]2C[C@@H](O)CN2C1=O,233.25 nM/ml.hr,113 µM,3 to 35,0.58 h,1.68 h,0.57 h,,,,,,,,,,,,
O=C1N[C@@H](CO)C(=O)N2C[C@H](O)C[C@@H]12,,,,,,,Active,1.5 h,Active,Active,Active,36 mM,194 µM·h,81.4 nM/ml.hr,2.12 h,1.5 h,1.25 h,1.5 h
